Data set [1] relates to Staphylococcus aureus. The data set is described as follows: Antibacterial activity against Staphylococcus aureus MTCC737 measured after 6 hrs by broth microdilution assay. As to conditions: MTCC737, 6 h. The class given is functional. An outline of the steps: (§1)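 Broth microdilution per CLSI; 5×10^5 cfu/mL bacteria in LB broth; compounds from DMSO stocks, final DMSO under 0.6%, with DMSO control. Plates incubated at the strain's recommended growth temperature and time; growth read as OD600.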
(In broth dilution the organism is exposed to a series of concentrations in liquid medium.)

Data set [2] in a line: Antibacterial activity against Arthrobacter chlorophenolicus A6MTCC3706 by broth microdilution assay. The class given is functional. As to conditions: Pseudarthrobacter chlorophenolicus. An outline of the steps:
as §1

For a further data set, the system named is HEK293. Briefly: Cytotoxicity against HEK293 cells measured after 24 hrs by MTT assay. The class given is cell-based. The conditions noted are these: Homo sapiens, HEK293, 24 h. An outline of the steps: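 HEK 293 cells, 4000/well, seeded overnight in DMEM + 10% FBS at 37°C in CO2; compound dose series for 24 h (final DMSO <0.5%, DMSO-only control). MTT at 1 mg/mL final for 3 h, formazan dissolved in DMSO, absorbance 595 nm; IC50 from triplicate OD data.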

Data set [3] in a line: Binding affinity to pCDNA 3.1 (unknown origin) assessed as DNA unwinding effect at 2:1 to 4:1 compound to DNA ratio measured after 16 hrs by EtBr staining agarose gel shift assay. An outline of the steps: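 pcDNA3.1 plasmid was grown in E. coli DH5α and used at 40 µM in 50 mM NaP, pH 7, with 10 mM NaCl. Mixed with compound at set [compound]:[DNA bp] ratios and held 16 h at 37 °C. Run on 1% agarose at 50 V for about 3 h, then stained with EtBr (1 µg/mL) for 5 min.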
(In general: A gel shift assay detects complexes by their altered migration in electrophoresis.)

In data set [4] the test system is Calf thymus DNA. Briefly: Binding affinity to calf thymus DNA assessed as change in B-DNA structure at 265 nm by circular dichroism method. The class given is nucleic-acid assay. The conditions noted are these: Bos taurus.
Data set [5] relates to Poly(dG-dC)oligonucleotide. Briefly: Binding affinity to poly(dG-dC) DNA (unknown origin) assessed as change in B-DNA structure by circular dichroism method. The class given is nucleic-acid assay. An outline of the steps:
(§2)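 Poly(dA-dT)·poly(dA-dT) or poly(dG-dC)·poly(dG-dC) held at 10 µM. Titrated with compound from 20 to 60 µM and followed by circular dichroism for change in the B-DNA band and appearance of induced CD.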
Background: CD spectra are sensitive to the conformation of chiral molecules.

Data set [6] has as its system Poly(dA-dT)oligonucleotide. The data set is described as follows: Binding affinity to poly(dA-dT) DNA (unknown origin) assessed as change in B-DNA structure up to 6:1 compound to DNA ratio by circular dichroism method. The class given is nucleic-acid assay. An outline of the steps:
as §2

The test system of data set [7] is DNA. Briefly: Binding affinity to Staphylococcus aureus DNA assessed as change in B-DNA structure by circular dichroism method. The class given is nucleic-acid assay. An outline of the steps:
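Genomic DNA isolated from overnight cultures of each strain. Titrated with compound from 15 to 60 µM in a 10 mm quartz cuvette. CD spectra recorded from 230 to 500 nm at 100 nm/min; ellipticity followed at 320 nm.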

Data set [8] concerns DNA. Briefly: Binding affinity to DNA isolated from HEK293 cells assessed as change in B-DNA structure at 15 to 180 uM by circular dichroism method. The class given is ADME, cell-free. As to conditions: human, hek293, 180 µM.
Data set [9] relates to DNA. The data set is described as follows: Binding affinity to Escherichia coli pBR322 DNA assessed as DNA unwinding at 0.5:1 to 1.5:1 compound to DNA ratio by atomic force microscopic analysis. The class given is nucleic-acid assay. An outline of the steps:
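Supercoiled pBR322 plasmid treated with compound at [compound]:[DNA bp] ratios of 0.5:1, 1:1, 1.5:1, 2:1 and 3:1. Imaged by atomic force microscopy, with DNA height measured and compared against untreated plasmid.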

Data set [10] concerns DNA. Briefly: Inhibition of ethidium bromide binding to Staphylococcus aureus DNA assessed as Stern-Volmer quenching constant by fluorescence assay. The class given is nucleic-acid assay. An outline of the steps: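 Fluorescence intercalator displacement: S. aureus genomic DNA 10 µM plus EtBr 5 µM in 10 mM NaP pH 7, 10 mM NaCl, 1% DMSO, at 25 and 37 °C; titrated with 2.5–100 µM compound. Excitation 480 nm, emission 520–700 nm, inner-filter corrected, triplicates; Stern–Volmer analysis, F0/F = 1 + Ksv[Q].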

In data set [11] the test system is Calf thymus DNA. Briefly: Binding affinity to calf thymus DNA by isothermal titration calorimetric analysis. The class given is nucleic-acid assay. The conditions noted are these: Bos taurus.
In data set [12] the test system is DNA. Briefly: Inhibition of ethidium bromide binding to Staphylococcus aureus DNA in presence of 10 to 200 mM NaCl by fluorescence assay. The class given is nucleic-acid assay. An outline of the steps: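 S. aureus genomic DNA (10 µM) with EtBr (5 µM) in 10 mM NaP pH 7, 10 mM NaCl and 1% DMSO, at 25 and 37 °C. Titrated with compound from 2.5 to 100 µM. Excitation 480 nm, emission scanned 520–700 nm, corrected for inner filter. Stern–Volmer analysis, triplicates. Variants: pH 6–8, or NaCl raised to 50 and 200 mM.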

In data set [13] the test system is DNA. The data set is described as follows: Binding affinity to Staphylococcus aureus DNA assessed as transition of local to global DNA at 1:1 to 3:1 compound to DNA ratio by atomic force microscopic analysis. The class given is nucleic-acid assay. An outline of the steps:
(§3)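 Isolated S. aureus genomic DNA (2.8 Mbp) treated with compound at increasing [compound]:[DNA bp] ratios, up to 3:1. Imaged by atomic force microscopy against untreated DNA.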

The test system of data set [14] is DNA. The data set is described as follows: Binding affinity to Staphylococcus aureus DNA assessed as relaxation of DNA strand at 1:1 compound to DNA ratio by atomic force microscopic analysis. The class given is nucleic-acid assay. An outline of the steps: as §3
For data set [15], the system named is DNA. The data set is described as follows: Binding affinity to Staphylococcus aureus DNA assessed as DNA condensation at 3:1 compound to DNA ratio by atomic force microscopic analysis. The class given is nucleic-acid assay. An outline of the steps:
as §3

The subject of data set [16] is DNA. Briefly: Induction of DNA condensation in Staphylococcus aureus assessed as decrease in nucleoid area at 10 uM after 1 hr by DAPI staining-based confocal laser scanning fluorescence microscopic analysis relative to control. The class given is nucleic-acid assay. More on the design: scale not given: the % may be the effect or the level left. An outline of the steps:
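S. aureus grown 6 h at 37 °C, washed into PBS and exposed to 10 µM compound or 0.5% DMSO for 1 h at 37 °C with shaking. Fixed in paraformaldehyde for 30 min at 4 °C, then DAPI-stained for 5 min. Nucleoid and cell areas measured from phase contrast/DAPI images; N/C ratio from 35 cells over three independent experiments, mean ± SD.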

The subject of data set [17] is Staphylococcus aureus. The data set is described as follows: Induction of morphological changes in Staphylococcus aureus assessed as change in microbe length at 5 uM by atomic force microscopic analysis (reference value: 1.37 +/- 0.09 micrometer). The class given is functional.
Data set [18] concerns Staphylococcus aureus. The data set is described as follows: Induction of morphological changes in Staphylococcus aureus assessed as cell aggregation at 3.5 to 5 uM by atomic force microscopic analysis. The class given is functional, organism-based.
Data set [19] deals with Staphylococcus aureus. Briefly: Induction of morphological changes in Staphylococcus aureus assessed as changed population at 3.5 uM measured after 2 hrs by flow cytometric analysis (reference value: 5.71%). The class given is functional.
Data set [20] concerns Staphylococcus aureus. Briefly: Induction of morphological changes in Staphylococcus aureus assessed as changed population at 7.5 uM measured after 2 hrs by flow cytometric analysis (reference value: 5.71%). The class given is functional.
For data set [21], the system named is Staphylococcus aureus. The data set is described as follows: Induction of morphological changes in Staphylococcus aureus assessed as increase in changed population measured after 2 hrs by flow cytometric analysis. The class given is functional, organism-based.
The test system of data set [22] is Staphylococcus aureus. Briefly: Disruption of cell membrane in Staphylococcus aureus assessed as accumulation of propidium iodide positive cells at 3.5 uM by flow cytometric analysis (reference value: 1.7%). The class given is functional.
The test system of another data set is Escherichia coli. Briefly: Disruption of membrane integrity in Escherichia coli assessed as increase in extracellular ALK level at 3.5 to 5 uM measured after 2 hrs by PLP substrate based assay.

Each structure is given as a SMILES string. Values after ≈ are worked out from the molar mass of the structure shown. Active and inactive are the calls of the source.

The source of these data is ChEMBL document CHEMBL4373710, “DNA Structural Alteration Leading to Antibacterial Properties of 6-Nitroquinoxaline Derivatives” (J Med Chem, 2019).

Consider `CN(C)CCCNc1nc2cc([N+](=O)[O-])ccc2nc1NCc1ccc(C(F)(F)F)cc1`, for which the MIC (as a rule, the smallest concentration in the dilution series that meets the test's criterion for growth inhibition) with Staphylococcus aureus [1] worked out at 1.79 µg/mL (≈ 3.99 µM); in data set [2], 0.897 µg/mL (≈ 2 µM). For the same compound, in the data set with HEK293, the midpoint of inhibition, the IC50, lay at 5.66 µg/mL (≈ 12.6 µM). The result (in [3]; in the data set with DNA [9]; in the data set with DNA [13]; with DNA [14]; in the data set on DNA [15]; in the data set on Staphylococcus aureus [18]) was Active. For the same compound, the outcome in the data set with Escherichia coli was Active. Moreover, the Activity entry in the data set on Calf thymus DNA [4] was “Dose-dependent effect”; in data set [5] it was “Dose-dependent effect”; in the data set with DNA [7], “Dose-dependent effect”; with DNA [8], “Active”; in the data set with DNA [16], 30%; in the data set with Staphylococcus aureus [17], 2.36 um. Moreover, the Activity is 10.2% with Staphylococcus aureus [19], 16.4% in the data set with Staphylococcus aureus [20], “Dose-dependent effect” in the data set on Staphylococcus aureus [21] and 7.96% in the data set on Staphylococcus aureus [22]. For the same compound, the result in [6] was inactive. In the data set on DNA [10], the KSV stood at 1 ×10⁴ /M. The compound further gave a Ka with Calf thymus DNA [11] of 2.27 ×10⁴ /M. In addition, the inhibition entry in the data set with DNA [12] is “Active”.
